Reference: ChEMBL document CHEMBL4196061, “Novel topoisomerase I inhibitors. Syntheses and biological evaluation of phosphorus substituted quinoline derivates with antiproliferative activity” (Eur J Med Chem, 2018)

What was measured:
[1] = target: T1, DNA topoisomerase 1 (Homo sapiens) (UniProt P11387); experiment: (§1) Inhibition of recombinant human topoisomerase 1-mediated DNA relaxation expressed in Saccharomyces cerevisiae TopI null strain RS190 at 80 uM using negatively supercoiled pUC18 as substrate pretreated with enzyme for 15 mins followed by substrate addition measured after 15 secs by agarose gel electrophoresis
T1 sequence (whole entry): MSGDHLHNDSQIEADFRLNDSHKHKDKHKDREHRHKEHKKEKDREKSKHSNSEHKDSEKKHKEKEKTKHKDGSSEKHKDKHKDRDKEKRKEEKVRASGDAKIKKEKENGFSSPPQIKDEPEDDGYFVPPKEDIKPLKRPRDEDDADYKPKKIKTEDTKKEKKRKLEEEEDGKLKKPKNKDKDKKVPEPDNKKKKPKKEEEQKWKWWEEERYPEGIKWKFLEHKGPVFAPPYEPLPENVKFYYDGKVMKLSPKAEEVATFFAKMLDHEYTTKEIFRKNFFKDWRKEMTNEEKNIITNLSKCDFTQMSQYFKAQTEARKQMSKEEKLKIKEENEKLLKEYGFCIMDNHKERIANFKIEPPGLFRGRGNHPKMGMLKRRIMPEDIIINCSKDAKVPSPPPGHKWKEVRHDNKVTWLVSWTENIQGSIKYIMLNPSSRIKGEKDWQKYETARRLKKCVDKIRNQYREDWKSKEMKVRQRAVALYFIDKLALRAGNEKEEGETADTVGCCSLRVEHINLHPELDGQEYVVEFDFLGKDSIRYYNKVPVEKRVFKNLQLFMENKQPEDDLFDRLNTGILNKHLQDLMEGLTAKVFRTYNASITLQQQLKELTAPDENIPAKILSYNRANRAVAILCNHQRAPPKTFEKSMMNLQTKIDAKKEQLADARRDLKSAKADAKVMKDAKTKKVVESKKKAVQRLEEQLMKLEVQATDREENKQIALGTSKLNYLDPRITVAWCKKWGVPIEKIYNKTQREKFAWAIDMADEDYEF
Procedure, shortened: (§2)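 Human TopI was expressed from pHT143 (GAL promoter) in yeast RS190 and affinity-purified. Reactions used 110 ng/µL TopI and 0.5 µg supercoiled pUC18 in 20 µl buffer (20 mM Tris–HCl, 0.1 mM Na2EDTA, 10 mM MgCl2, 50 µg/mL acetylated BSA, 150 mM KCl, pH 7.5). Drug was mixed with enzyme before DNA was added, and reactions were stopped with SDS. Products were resolved on 1% agarose in TBE and stained with gel red.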

HEK293 = experiment: Antiproliferative activity against human HEK293 cells after 48 hrs by CCK-8 assay; conditions: HEK293, 48 h
[2] = target: T1, DNA topoisomerase 1 (Homo sapiens); experiment: as §1, with “20” for “80”, “3 mins” for “15 secs”; procedure, shortened: as §2
A549 = experiment: Antiproliferative activity against human A549 cells after 48 hrs by CCK-8 assay; type: functional, cell-based; conditions: A549, 48 h
Procedure, shortened: (§3)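 Cells seeded at 2-4 x 10^3 per well and grown overnight in 0.1 mL medium with 10% FBS at 37 °C under 5% CO2. Drugs were added on day 2 and cells incubated 48 h. CCK-8 was then added for 2 h at 37 °C and absorbance read at 450 nm. IC50 values were reported.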

[3] = target: T1, DNA topoisomerase 1 (Homo sapiens); experiment: as §1, with “40” for “80”, “3 mins” for “15 secs”; procedure, shortened: as §2
SK-OV-3 = experiment: Antiproliferative activity against human SKOV3 cells after 48 hrs by CCK-8 assay; type: functional, cell-based; conditions: SK-OV-3, 48 h; procedure, shortened: as §3
[4] = target: T1, DNA topoisomerase 1 (Homo sapiens); experiment: as §1, with “3 mins” for “15 secs”; procedure, shortened: as §2
MRC5 = experiment: Antiproliferative activity against human MRC5 cells after 48 hrs by CCK-8 assay; type: cell-based; conditions: MRC5, 48 h; procedure, shortened: as §3
[5] = target: T1, DNA topoisomerase 1 (Homo sapiens); experiment: as §1, with “60” for “80”, “3 mins” for “15 secs”; procedure, shortened: as §2
[6] = target: T1, DNA topoisomerase 1 (Homo sapiens); experiment: as §1, with “10” for “80”, “3 mins” for “15 secs”; procedure, shortened: as §2
[7] = target: T1, DNA topoisomerase 1 (Homo sapiens); experiment: as §1, with “1 min” for “15 secs”; procedure, shortened: as §2

Structure (SMILES) | inhibition [1] [%] | IC50 (HEK293) [µM] | inhibition [2] [%] | IC50 (A549) [µM] | inhibition [3] [%] | IC50 (SK-OV-3) [µM] | inhibition [4] [%] | IC50 (MRC5) [µM] | inhibition [5] [%] | inhibition [6] [%] | inhibition [7] [%]
Cc1ccc([C@H]2C[C@@H](c3ccccc3)Nc3c2cccc3P(c2ccccc2)c2ccccc2)cc1 | 80 | > 50 | 16 | 0.11 | 17 | > 50 | 76 | > 50 | 22 | 0 | 79
O=P(c1ccccc1)(c1ccccc1)c1cccc2c1N[C@H](c1ccccn1)C[C@@H]2c1ccccc1 | 92 | 14.8 | 19 | 3.8 | 24 | 19.1 | 76 | > 50 | 34 | 19 | 85
Fc1ccc([C@H]2C[C@@H](c3ccc(F)cc3)Nc3c2cccc3P(=S)(c2ccccc2)c2ccccc2)cc1 | 85 | > 50 | 17 | 0.03 | 17 | > 50 | 75 | > 50 | 19 | 17 | 84
c1ccc([C@H]2C[C@@H](c3ccccc3)Nc3c2cccc3P(c2ccccc2)c2ccccc2)cc1 | 85 | > 50 | 0 | 0.6 | 0 | > 50 | 85 | > 50 | 0 | 0 | 85
S=P(c1ccccc1)(c1ccccc1)c1cccc2c1N[C@H](c1ccc3ccccc3c1)C[C@@H]2c1ccccc1 | 76 | > 50 | 16 | 0.27 | 19 | > 50 | 76 | > 50 | 28 | 15 | 76
